{
  "source": "ChEMBL document CHEMBL4699650",
  "about": "“SAR Investigation and Discovery of Water-Soluble 1-Methyl-1,4-dihydroindeno[1,2-c]pyrazoles as Potent Tubulin Polymerization Inhibitors” (J Med Chem, 2020)",
  "key": {"HepG2 [1]": {"system": "HepG2", "assay": "Antitumor activity against human HepG2 cells xenografted in Balb/c nude mouse assessed as reduction in tumor volume at 25 mg/kg, ig qd administered for 21 days measured at 3 days interval during compound dosing relative to control", "type": "functional", "design": "scale not given: the % may be the effect or the level left", "conditions": "time 21 day"}, "HepG2 [2]": {"system": "HepG2", "assay": "Antiproliferation activity against human HepG2 cells assessed as cell growth inhibition measured after 72 hrs by MTT assay", "type": "functional", "outline": "(§1)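 Cells grown in RPMI-1640 with 10% FBS at 37 °C, 5% CO2, seeded at 4−7 × 10³ cells/well and left to adhere overnight. Exposed to a range of concentrations for 72 h, then MTT (2.5 mg/mL stock) added for 4 h. Formazan dissolved in DMSO and absorbance read at 570 nm. GI50 taken as the concentration giving 50% growth inhibition, reported as mean ± SD of at least three independent experiments.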"}, "A549": {"system": "A549", "assay": "Antiproliferation activity against human A549 cells assessed as cell growth inhibition measured after 72 hrs by MTT assay", "type": "functional", "outline": "as §1"}, "[3]": {"assay": "Cytotoxicity against human L02 cells assessed as assessed as cell growth inhibition measured after 72 hrs by MTT assay", "type": "cell-based", "outline": "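LO2 normal liver cells cultured in RPMI-1640/10% FBS at 37 °C, 5% CO2 and seeded at 4−7 × 10³ cells/well. Graded concentrations applied for 72 h, then MTT readout at 570 nm. GI50 is the concentration giving 50% growth inhibition, mean ± SD of at least three independent experiments.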"}, "[4]": {"assay": "Antiproliferation activity against human A549/Taxol cells assessed as cell growth inhibition measured after 72 hrs by MTT assay", "type": "functional", "outline": "as §1"}, "[5]": {"target": "Tubulin beta (Homo sapiens) (UniProt P68371+Q9H4B7+Q13509+P04350+Q3ZCM7+P07437+Q13885+Q9BVA1+Q9BUF5+A6NNZ2)", "assay": "Inhibition of N,N'-Ethylenebis(iodoacetamide) binding to beta-tubulin in human HepG2 cells assessed as reduction in EBI/beta-tubulin adduct formation preincubated for 2 hrs followed by EBI addition and measured after 1.5 hrs by Western blot analysis", "type": "cell-based", "conditions": "dose microM 0.2-25, time 3.5 hrs", "outline": "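HepG2 seeded 5 × 10⁵ cells/well, adhered overnight. […] Lysate protein (20 μg) run on 10% polyacrylamide gel on ice and transferred to PVDF. Probed with anti-β-tubulin 16 h at 4 °C, then HRP secondary. Chemiluminescence detection.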"}, "HepG2 [6]": {"system": "HepG2", "assay": "Induction of cell cycle arrest in human HepG2 cells assessed as accumulation in G2/M phase at 5 nM incubated for 24 hrs by propidium iodide staining based flow cytometry (reference value: 12.59%)", "type": "functional"}, "HepG2 [7]": {"system": "HepG2", "assay": "Induction of cell cycle arrest in human HepG2 cells assessed as accumulation in G1 phase at 10 nM incubated for 24 hrs by propidium iodide staining based flow cytometry (reference value: 60.76%)", "type": "functional"}, "HepG2 [8]": {"system": "HepG2", "assay": "Induction of cell cycle arrest in human HepG2 cells assessed as accumulation in S phase at 10 nM incubated for 24 hrs by propidium iodide staining based flow cytometry (reference value: 26.65%)", "type": "functional"}, "HepG2 [9]": {"system": "HepG2", "assay": "Induction of cell cycle arrest in human HepG2 cells assessed as accumulation in S phase at 20 nM incubated for 24 hrs by propidium iodide staining based flow cytometry (reference value: 26.65%)", "type": "functional"}, "HepG2 [10]": {"system": "HepG2", "assay": "Induction of apoptosis in human HepG2 cells assessed as necrotic cells at 5 nM incubated for 12 hrs by Annexin V-PE and 7-AAD staining based flow cytometry (reference value: 0.55 %)", "type": "functional", "outline": "(§2)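 HepG2 cells seeded at 3 × 10⁵ cells/well, adhered overnight, exposed at 5, 10 or 20 nM for 12 or 24 h. Harvested into Annexin V binding buffer and stained with annexin V-PE and 7-AAD for 15 min at room temperature in the dark, then analysed by flow cytometry. Gates: live (−/−), early apoptotic (+/−), late apoptotic (+/+), necrotic (−/+).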"}, "HepG2 [11]": {"system": "HepG2", "assay": "Induction of apoptosis in human HepG2 cells assessed as necrotic cells at 10 nM incubated for 12 hrs by Annexin V-PE and 7-AAD staining based flow cytometry (reference value: 0.55 %)", "type": "functional", "outline": "as §2"}, "HepG2 [12]": {"system": "HepG2", "assay": "Induction of apoptosis in human HepG2 cells assessed as late apoptotic cells at 10 nM incubated for 12 hrs by Annexin V-PE and 7-AAD staining based flow cytometry (reference value: 2.79%)", "type": "functional", "outline": "as §2"}, "HepG2 [13]": {"system": "HepG2", "assay": "Induction of apoptosis in human HepG2 cells assessed as live cells at 10 nM incubated for 12 hrs by Annexin V-PE and 7-AAD staining based flow cytometry (reference value: 92.1%)", "type": "functional", "outline": "as §2"}, "HepG2 [14]": {"system": "HepG2", "assay": "Induction of apoptosis in human HepG2 cells assessed as early apoptotic cells at 10 nM incubated for 12 hrs by Annexin V-PE and 7-AAD staining based flow cytometry (reference value: 4.52%)", "type": "functional", "outline": "as §2"}, "HepG2 [15]": {"system": "HepG2", "assay": "Induction of apoptosis in human HepG2 cells assessed as early apoptotic cells at 5 nM incubated for 24 hrs by Annexin V-PE and 7-AAD staining based flow cytometry (reference value: 4.16 %)", "type": "functional", "outline": "as §2"}, "HepG2 [16]": {"system": "HepG2", "assay": "Induction of apoptosis in human HepG2 cells assessed as live cells at 10 nM incubated for 24 hrs by Annexin V-PE and 7-AAD staining based flow cytometry (reference value: 93.2%)", "type": "functional", "outline": "as §2"}, "HepG2 [17]": {"system": "HepG2", "assay": "Induction of apoptosis in human HepG2 cells assessed as late apoptotic cells at 20 nM incubated for 24 hrs by Annexin V-PE and 7-AAD staining based flow cytometry (reference value: 2.33 %)", "type": "functional", "outline": "as §2"}, "HepG2 [18]": {"system": "HepG2", "assay": "Induction of apoptosis in human HepG2 cells assessed as early apoptotic cells at 20 nM incubated for 24 hrs by Annexin V-PE and 7-AAD staining based flow cytometry (reference value: 4.16 %)", "type": "functional", "outline": "as §2"}, "HepG2 [19]": {"system": "HepG2", "assay": "Induction of apoptosis in human HepG2 cells assessed as PARP cleavage at 2.5 to 20 nM incubated for 24 hrs by western blot analysis", "type": "functional, cell-based", "conditions": "dose nM 2.5-20, time 24.0 hrs", "outline": "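Lysates (20 μg protein) separated by 10% PAGE and blotted to PVDF. Probed for Bax, Bcl-2, cleaved caspase-3 and cleaved PARP, detected by ECL and quantified by densitometry.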"}, "[20]": {"assay": "Aqueous solubility of compound in DMSO at pH 7.4 by HPLC analysis", "type": "physicochemical", "conditions": "aqueous medium", "outline": "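Solubility measured at pH 7.4. DMSO stock (10 mg/mL) diluted in methanol to five levels to build an HPLC peak-area standard curve. Compound added to 1 mL buffer to make a saturated solution, and the peak area of that solution analysed by HPLC on a C18 column. Solubility calculated from the standard curve.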"}, "[21]": {"assay": "Toxicity in Balb/c nude mouse xenografted with human HepG2 cells assessed as change in body weight at 25 mg/kg, po qd administered for 21 days measured at 3 days interval during compound dosing (reference value: - 17.2 % )", "type": "organism-based", "conditions": "in vivo, 504 h, time 21 day", "outline": "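Nude mice received 200 μL PBS with HepG2 cells (1 × 10⁷ cells/mL) subcutaneously in the right armpit. At 90 mm³ tumour volume, randomized to 5 per group. Dosed 25 mg/kg as a 2.5 mg/mL distilled-water solution, intragastric once daily for 21 days; distilled water as vehicle. Body weight recorded every 3 days; change given as initial vs end weight.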"}, "[22]": {"assay": "Toxicity in Balb/c nude mouse xenografted with human HepG2 cells assessed as adverse signs at 5 to 10 mg/kg, iv administered every 2 days for 21 days", "type": "organism-based", "conditions": "in vivo, 504 h, dose 5-10 mg/kg, time 21 day"}},
  "note": "Activity calls are given as the source filed them. The rule behind the calls is not given here.",
  "data": [
    {"smiles": "CCOc1cccc(Nc2nn(C)c3c2Cc2cc(OCC)c(OCCCN)cc2-3)c1", "values": [
      {"measurement": "Activity", "setting": "HepG2 [1]", "result": 57, "unit": "%"},
      {"measurement": "GI50", "setting": "HepG2 [2]", "result": 2.4, "unit": "nM"},
      {"measurement": "GI50", "setting": "A549", "result": 3.7, "unit": "nM"},
      {"measurement": "GI50 at 72 h", "setting": "[3]", "result": 284, "unit": "nM"},
      {"measurement": "GI50", "setting": "[4]", "result": 14.7, "unit": "nM"},
      {"measurement": "inhibition", "setting": "[5]", "result": "Dose-dependent effect"},
      {"measurement": "Activity", "setting": "HepG2 [6]", "result": 19.78, "unit": "%"},
      {"measurement": "Activity", "setting": "HepG2 [7]", "result": 17.07, "unit": "%"},
      {"measurement": "Activity", "setting": "HepG2 [8]", "result": 26.85, "unit": "%"},
      {"measurement": "Activity", "setting": "HepG2 [9]", "result": 8.43, "unit": "%"},
      {"measurement": "Activity", "setting": "HepG2 [10]", "result": 0.43, "unit": "%"},
      {"measurement": "Activity", "setting": "HepG2 [11]", "result": 0.92, "unit": "%"},
      {"measurement": "Activity", "setting": "HepG2 [12]", "result": 4.39, "unit": "%"},
      {"measurement": "Activity", "setting": "HepG2 [13]", "result": 85.2, "unit": "%"},
      {"measurement": "Activity", "setting": "HepG2 [14]", "result": 9.58, "unit": "%"},
      {"measurement": "Activity", "setting": "HepG2 [15]", "result": 9.75, "unit": "%"},
      {"measurement": "Activity", "setting": "HepG2 [16]", "result": 75.5, "unit": "%"},
      {"measurement": "Activity", "setting": "HepG2 [17]", "result": 10.7, "unit": "%"},
      {"measurement": "Activity", "setting": "HepG2 [18]", "result": 36.6, "unit": "%"},
      {"measurement": "Activity", "setting": "HepG2 [19]", "result": "Active"},
      {"measurement": "solubility", "setting": "[20]", "result": "> 1000", "unit": "µg/mL"},
      {"measurement": "Activity", "setting": "[21]", "result": -18.5, "unit": "%"},
      {"measurement": "Activity", "setting": "[22]", "result": "Non-Toxic"}
    ]}
  ]
}
